# According to ChEMBL document CHEMBL4316595, “Synthesis and structure-activity relationship studies of parthenolide derivatives as potential anti-triple negative breast cancer agents” (Eur J Med Chem, 2019):
# Test system: MDA-MB-231
# Assay: Antiproliferative activity against human MDA-MB-231 cells measured after 72 hrs by MTT assay
# Assay type: functional, cell-based
# Conditions: MDA-MB-231, 72 h
# Method in brief: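 MTT antiproliferation assay on human breast cancer lines MDA-MB-231, SUM-159, MCF-7 and Bcap-37 and on mouse 4T1 breast cancer cells. IC50 values were taken from the MTT read-out. Adriamycin served as the positive control.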
row,IC50 [µM],SMILES
1,2.29,C=C1C(=O)O[C@H]2[C@H]1CC/C(COC(=O)/C=C/c1ccccn1)=C\CC[C@@]1(C)O[C@@H]21
2,1.89,C=C1C(=O)O[C@H]2[C@H]1CC/C(COC(=O)/C=C/c1ccc(O)cc1)=C\CC[C@@]1(C)O[C@@H]21
3,1.73,C=C1C(=O)O[C@H]2[C@H]1CC/C(COC(=O)/C=C/c1cccc(F)c1)=C\CC[C@@]1(C)O[C@@H]21
4,2.25,C=C1C(=O)O[C@H]2[C@H]1CC/C(COC(=O)/C(=C/c1cc(OC)ccc1OC)CC)=C\CC[C@@]1(C)O[C@@H]21
5,1.02,C=C1C(=O)O[C@H]2[C@H]1CC/C(COC(=O)/C=C/c1cc(OC)c(OC)cc1OC)=C\CC[C@@]1(C)O[C@@H]21
6,1.78,C=C1C(=O)O[C@H]2[C@H]1CC/C(COC(=O)/C=C/c1cccc(Cl)c1)=C\CC[C@@]1(C)O[C@@H]21
7,1.32,C=C1C(=O)O[C@H]2[C@H]1CC/C(COC(=O)/C=C/c1ccc(F)cc1)=C\CC[C@@]1(C)O[C@@H]21
8,2.52,C=C1C(=O)O[C@H]2[C@H]1CC/C(COC(=O)/C=C/c1ccc(C(F)(F)F)cc1)=C\CC[C@@]1(C)O[C@@H]21
9,2.01,C=C1C(=O)O[C@H]2[C@H]1CC/C(COC(=O)/C(=C/c1cc(OC)ccc1OC)c1ccc(Br)cc1)=C\CC[C@@]1(C)O[C@@H]21
10,2.25,C=C1C(=O)O[C@H]2[C@H]1CC/C(COC(=O)/C=C/c1ccco1)=C\CC[C@@]1(C)O[C@@H]21
11,1.8,C=C1C(=O)O[C@H]2[C@H]1CC/C(COC(=O)/C=C/c1cccs1)=C\CC[C@@]1(C)O[C@@H]21
12,2.01,C=C1C(=O)O[C@H]2[C@H]1CC/C(COC(=O)/C=C/c1ccc(O)c(OC)c1)=C\CC[C@@]1(C)O[C@@H]21
13,1.5,C=C1C(=O)O[C@H]2[C@H]1CC/C(COC(=O)/C=C/c1c(Br)cccc1Br)=C\CC[C@@]1(C)O[C@@H]21
14,2.3,C=C1C(=O)O[C@H]2[C@H]1CC/C(COC(=O)CCc1c(OC)cccc1OC)=C\CC[C@@]1(C)O[C@@H]21
15,1.8,C=C1C(=O)O[C@H]2[C@H]1CC/C(COC(=O)/C=C/c1ccc3c(c1)OCO3)=C\CC[C@@]1(C)O[C@@H]21
16,1.84,C=C1C(=O)O[C@H]2[C@H]1CC/C(COC(=O)/C=C/c1cccc(OC)c1)=C\CC[C@@]1(C)O[C@@H]21
17,2.02,C=C1C(=O)O[C@H]2[C@H]1CC/C(COC(=O)/C=C/c1cc(OC)cc(OC)c1)=C\CC[C@@]1(C)O[C@@H]21
18,1.08,C=C1C(=O)O[C@H]2[C@H]1CC/C(COC(=O)/C=C/c1cccc(C)c1)=C\CC[C@@]1(C)O[C@@H]21
19,1.96,C=C1C(=O)O[C@H]2[C@H]1CC/C(COC(=O)/C(=C/c1cc(OC)ccc1OC)c1ccc(F)cc1)=C\CC[C@@]1(C)O[C@@H]21
20,1.98,C=C1C(=O)O[C@H]2[C@H]1CC/C(COC(=O)/C(=C/c1cc(OC)ccc1OC)c1ccc(C(F)(F)F)cc1)=C\CC[C@@]1(C)O[C@@H]21
21,2.51,C=C1C(=O)O[C@H]2[C@H]1CC/C(COC(=O)/C(=C/c1cc(OC)ccc1OC)c1ccc(OC)cc1)=C\CC[C@@]1(C)O[C@@H]21
22,2.79,C=C1C(=O)O[C@H]2[C@H]1CC/C(COC(=O)/C=C/c1ccncc1)=C\CC[C@@]1(C)O[C@@H]21
23,1.59,C=C1C(=O)O[C@H]2[C@H]1CC/C(COC(=O)/C=C/c1c(Cl)cccc1Cl)=C\CC[C@@]1(C)O[C@@H]21
24,1.33,C=C1C(=O)O[C@H]2[C@H]1CC/C(COC(=O)/C=C/c1ccccc1Br)=C\CC[C@@]1(C)O[C@@H]21

row,IC50 [µM],SMILES
1,2.01,C=C1C(=O)O[C@H]2[C@H]1CC/C(COC(=O)/C(=C/c1cc(OC)ccc1OC)c1ccccc1)=C\CC[C@@]1(C)O[C@@H]21
2,1.87,C=C1C(=O)O[C@H]2[C@H]1CC/C(COC(=O)/C(=C/c1cc(OC)ccc1OC)c1ccc(SC)cc1)=C\CC[C@@]1(C)O[C@@H]21
3,1.95,C=C1C(=O)O[C@H]2[C@H]1CC/C(COC(=O)/C=C/c1ccc(OC)c(OC)c1)=C\CC[C@@]1(C)O[C@@H]21
4,3.55,C=C1C(=O)O[C@H]2[C@H]1CC/C(COC(=O)c1c(OC)cccc1OC)=C\CC[C@@]1(C)O[C@@H]21
5,> 20,COC(=O)/C=C/c1c(OC)cccc1OC
6,> 50,COC(=O)/C=C/c1cc(OC)ccc1OC
7,1.8,C=C1C(=O)O[C@H]2[C@H]1CC/C(COC(=O)/C=C/c1ccccc1F)=C\CC[C@@]1(C)O[C@@H]21
8,2.95,C=C1C(=O)O[C@H]2[C@H]1CC/C(COC(=O)/C(=C/c1cc(OC)ccc1OC)c1ccc(C)cc1)=C\CC[C@@]1(C)O[C@@H]21
9,1.73,C=C1C(=O)O[C@H]2[C@H]1CC/C(COC(=O)/C=C/c1ccc(OC)cc1)=C\CC[C@@]1(C)O[C@@H]21
10,1.77,C=C1C(=O)O[C@H]2[C@H]1CC/C(COC(=O)/C=C/c1ccc(OC)c(OC)c1OC)=C\CC[C@@]1(C)O[C@@H]21
11,7.53,C=C1C(=O)O[C@H]2[C@H]1CC/C(COC(=O)/C(=C/c1cc(OC)ccc1OC)CCC)=C\CC[C@@]1(C)O[C@@H]21
12,1.02,C=C1C(=O)O[C@H]2[C@H]1CC/C(COC(=O)/C=C/c1ccc(Br)cc1)=C\CC[C@@]1(C)O[C@@H]21
13,1.22,C=C1C(=O)O[C@H]2[C@H]1CC/C(COC(=O)/C=C/c1ccc(Cl)cc1)=C\CC[C@@]1(C)O[C@@H]21
14,1.15,C=C1C(=O)O[C@H]2[C@H]1CC/C(COC(=O)/C=C/c1ccc(OC(C)=O)cc1)=C\CC[C@@]1(C)O[C@@H]21
15,1.42,C=C1C(=O)O[C@H]2[C@H]1CC/C(COC(=O)/C=C/c1ccccc1Cl)=C\CC[C@@]1(C)O[C@@H]21
16,3.27,C=C1C(=O)O[C@H]2[C@H]1CC/C(COC(=O)/C=C/c1cccnc1)=C\CC[C@@]1(C)O[C@@H]21
17,1.8,C=C1C(=O)O[C@H]2[C@H]1CC/C(COC(=O)/C=C/c1ccc(C#N)cc1)=C\CC[C@@]1(C)O[C@@H]21
18,1.64,C=C1C(=O)O[C@H]2[C@H]1CC/C(COC(=O)/C=C/c1cccc(Br)c1)=C\CC[C@@]1(C)O[C@@H]21
19,1.58,C=C1C(=O)O[C@H]2[C@H]1CC/C(COC(=O)/C=C/c1ccc(OCC)cc1)=C\CC[C@@]1(C)O[C@@H]21
20,1.87,C=C1C(=O)O[C@H]2[C@H]1CC/C(COC(=O)/C(=C/c1cc(OC)ccc1OC)c1ccc(OCC)cc1)=C\CC[C@@]1(C)O[C@@H]21
21,1.59,C=C1C(=O)O[C@H]2[C@H]1CC/C(COC(=O)/C=C/c1c(F)cccc1F)=C\CC[C@@]1(C)O[C@@H]21
22,5.59,C=C1C(=O)O[C@H]2[C@H]1CC/C(CO)=C\CC[C@@]1(C)O[C@@H]21
23,1.09,C=C1C(=O)O[C@H]2[C@H]1CC/C(COC(=O)/C=C/c1c(OC)cc(OC)cc1OC)=C\CC[C@@]1(C)O[C@@H]21
24,1.48,C=C1C(=O)O[C@H]2[C@H]1CC/C(COC(=O)/C=C/c1ccc3ccccc3c1)=C\CC[C@@]1(C)O[C@@H]21
